“And” between values parts separate entries of the source, which are not always exact repeats. Equal values may be shown once.
How the values were obtained:
Mus musculus [1] = assay: Biodistribution of compound in mice leg muscle after 0.17 hr of intravenous injection; format: ADME, organism-based, Muscle tissue; conditions: in vivo
In short: (§1)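 BALB/c mice (about 25 g), n = 4. Free ¹¹¹In- or ⁶⁷Ga-labeled compound (50–100 μL, about 100 000 cpm) was injected into a tail vein. Mice were held in separate cages and killed by cervical dislocation, with blood and cumulative excreta collected. Tissues were rinsed, blotted, weighed and γ-counted, with blood background subtracted (blood volume 8.0%). Values are % injected dose ± SD.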

Mus musculus [2] = assay: Biodistribution in mice intestine, after 12 hr of intravenous administration of 1-2 ug of compound (entrapped in bovine brain sphingomyelin/ cholesterol multilamellar vehicles); format: ADME, organism-based; conditions: in vivo
In short: (§2)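 BALB/c mice (about 25 g), 3–5 per group, given 50–100 μL tail-vein injection of 111In-labeled conjugate entrapped in SM/CH (2:1 mol/mol) multilamellar vesicles, approx. 100 000 cpm; dose 1–2 μg phospholipid/g body weight. Killed by cervical dislocation at set times; blood, cumulative excretion and rinsed, blotted, weighed tissues γ-counted, blood background subtracted. Result is % injected dose ± SD.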

Mus musculus [3] = assay: Biodistribution in mice heart, after 48 hr of intravenous administration of 1-2 ug of compound (entrapped in bovine brain sphingomyelin/ cholesterol multilamellar vehicles); format: ADME, organism-based; conditions: in vivo; in short: as §2
Mus musculus [4] = assay: Biodistribution in mice kidneys, after 1 hr of intravenous administration of 1-2 ug of compound (entrapped in bovine brain sphingomyelin/ cholesterol multilamellar vehicles); conditions: in vivo
Mus musculus [5] = assay: Biodistribution in mice kidneys, after 12 hr of intravenous administration of 1-2 ug of compound (entrapped in bovine brain sphingomyelin/ cholesterol multilamellar vehicles); format: ADME, organism-based, Kidney; conditions: in vivo; in short: as §2
Mus musculus [6] = assay: Biodistribution in mice tail, after 12 hr of intravenous administration of 1-2 ug of compound (entrapped in bovine brain sphingomyelin/ cholesterol multilamellar vehicles); format: ADME, organism-based; conditions: in vivo
In short: (§3)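 BALB/c mice (about 25 g), groups of 2–5. Compound ¹¹¹In-loaded into SM/CH (2:1, mol/mol) multilamellar vesicles, given as a single tail-vein injection. Lipid dose was 1–2 μg phospholipid/g body weight, in 50–100 μL carrying about 100 000 cpm. Mice were killed by cervical dislocation. Organs were rinsed, blotted, weighed and γ-counted, with blood background subtracted. Values are % injected dose ± SD.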

[7] = Biodistribution in mice excretion, after 24 hr of intravenous administration of 1-2 ug of ofcompound (entrapped in bovine brain sphingomyelin/ cholesterol multilamellar vehicles); format: ADME, organism-based; conditions: mouse, excretion (excreta, not specified further), read-out: ID; in short: as §2
Mus musculus [8] = assay: Biodistribution in mice brain, after 1 hr of intravenous administrating 1-2 ug of compound (entrapped in bovine brain sphingomyelin/ cholesterol multilamellar vehicles); format: ADME, organism-based; conditions: in vivo; in short: as §2
Mus musculus [9] = assay: Biodistribution of compound in mice kidneys after 1 hr of intravenous injection; format: ADME, organism-based, Kidney; conditions: in vivo; in short: as §1
Mus musculus [10] = assay: Biodistribution in mice brain, after 48 hr of intravenous administrating 1-2 ug of compound (entrapped in bovine brain sphingomyelin/ cholesterol multilamellar vehicles); format: ADME, organism-based; conditions: in vivo; in short: as §2
Mus musculus [11] = assay: Biodistribution of compound in mice carcass after 21 hr of intravenous injection; format: ADME, organism-based; conditions: in vivo; in short: as §1
Mus musculus [12] = assay: Biodistribution of compound in mice leg muscle after 1 hr of intravenous injection; format: ADME, organism-based, Muscle tissue; conditions: in vivo; in short: as §1
Mus musculus [13] = assay: Biodistribution in mice leg muscle, after 48 hr of intravenous administration of compound (entrapped in bovine brain sphingomyelin/ cholesterol multilamellar vehicles); format: ADME, organism-based, Muscle tissue; conditions: in vivo; in short: as §2
Mus musculus [14] = assay: Biodistribution of compound in mice spleen after 0.17 hr of intravenous injection; format: ADME, organism-based; conditions: in vivo; in short: as §1
Mus musculus [15] = assay: Biodistribution in mice intestine, after 24 hr of intravenous administration of 1-2 ug of compound (entrapped in bovine brain sphingomyelin/ cholesterol multilamellar vehicles); format: ADME, organism-based; conditions: in vivo; in short: as §2
Mus musculus [16] = assay: Biodistribution of compound in mice liver after 21 hr of intravenous injection; format: ADME, organism-based; conditions: in vivo; in short: as §1
Mus musculus [17] = assay: Biodistribution in mice skin, after 1 hr of intravenous administration of 1-2 ug of compound (entrapped in bovine brain sphingomyelin/ cholesterol multilamellar vehicles); format: ADME, organism-based, Zone of skin; conditions: in vivo; in short: as §2
Mus musculus [18] = assay: Biodistribution in mice kidneys, after 48 hr of intravenous administration of 1-2 ug of compound (entrapped in bovine brain sphingomyelin/ cholesterol multilamellar vehicles); format: ADME, organism-based, Kidney; conditions: in vivo; in short: as §2
Mus musculus [19] = assay: Biodistribution in mice leg muscle, after 24 hr of intravenous administration of 1-2 ug of compound (entrapped in bovine brain sphingomyelin/ cholesterol multilamellar vehicles); format: ADME, organism-based, Muscle tissue; conditions: in vivo; in short: as §2
[20] = Biodistribution in mice excretion, after 1 hr of intravenous administration of 1-2 ug of compound (entrapped in bovine brain sphingomyelin/ cholesterol multilamellar vehicles); format: ADME, organism-based; conditions: mouse, excretion (excreta, not specified further), read-out: ID; in short: as §2
Mus musculus [21] = assay: Biodistribution in mice leg muscle, after 1 hr of intravenous administration of 1-2 ug ofcompound (entrapped in bovine brain sphingomyelin/ cholesterol multilamellar vehicles); format: ADME, organism-based, Muscle tissue; conditions: in vivo; in short: as §2
Mus musculus [22] = assay: Biodistribution of compound in mice blood after 21 hr of intravenous injection; format: ADME, organism-based; conditions: in vivo; in short: as §1
Mus musculus [23] = assay: Biodistribution of compound in mice tail after 0.17 hr of intravenous injection; format: ADME, organism-based; conditions: in vivo; in short: as §1
Mus musculus [24] = assay: Biodistribution of compound in mice leg muscle after 21 hr of intravenous injection; format: ADME, organism-based, Muscle tissue; conditions: in vivo; in short: as §1
Mus musculus [25] = assay: Biodistribution of compound in mice spleen after 21 hr of intravenous injection; format: ADME, organism-based; conditions: in vivo; in short: as §1
Mus musculus [26] = assay: Biodistribution in mice lung, after 24 hr of intravenous administration of 1-2 ug of compound (entrapped in bovine brain sphingomyelin/ cholesterol multilamellar vehicles); format: ADME, organism-based; conditions: in vivo; in short: as §2
Mus musculus [27] = assay: Biodistribution of compound in mice intestine after 21 hr of intravenous injection; format: ADME, organism-based; conditions: in vivo; in short: as §1
Mus musculus [28] = assay: Biodistribution in mice stomach, after 48 hr of intravenous administration of 1-2 ug of compound (entrapped in bovine brain sphingomyelin/ cholesterol multilamellar vehicles); format: ADME, organism-based; conditions: in vivo; in short: as §3
Mus musculus [29] = assay: Biodistribution in mice skin, after 12 hr of intravenous administration of 1-2 ug of compound (entrapped in bovine brain sphingomyelin/ cholesterol multilamellar vehicles); format: ADME, organism-based, Zone of skin; conditions: in vivo; in short: as §2
Mus musculus [30] = assay: Biodistribution in mice lung, after 48 hr of intravenous administration of 1-2 ug of compound (entrapped in bovine brain sphingomyelin/ cholesterol multilamellar vehicles); format: ADME, organism-based; conditions: in vivo; in short: as §2
Mus musculus [31] = assay: Biodistribution in mice stomach, after 24 hr of intravenous administration of 1-2 ug of ofcompound (entrapped in bovine brain sphingomyelin/ cholesterol multilamellar vehicles); format: ADME, organism-based; conditions: in vivo; in short: as §3
Mus musculus [32] = assay: Biodistribution in mice blood, after 48 hr of intravenous administration of 1-2 ug of compound (entrapped in bovine brain sphingomyelin/ cholesterol multilamellar vehicles); format: ADME, organism-based; conditions: in vivo; in short: as §2
Mus musculus [33] = assay: Biodistribution in mice fat, after 1 hr of intravenous administration of 1-2 ug ofcompound (entrapped in bovine brain sphingomyelin/ cholesterol multilamellar vehicles); format: ADME, organism-based; conditions: in vivo; in short: as §2
Mus musculus [34] = assay: Biodistribution in mice heart, after 12 hr of intravenous administration of compound (entrapped in bovine brain sphingomyelin/ cholesterol multilamellar vehicles); format: ADME, organism-based; conditions: in vivo; in short: as §2
Mus musculus [35] = assay: Biodistribution of compound in mice tail after 21 hr of intravenous injection; format: ADME, organism-based; conditions: in vivo; in short: as §1
Mus musculus [36] = assay: Biodistribution in mice brain, after 12 hr of intravenous administration of 1-2 ug of compound (entrapped in bovine brain sphingomyelin/ cholesterol multilamellar vehicles); format: ADME, organism-based; conditions: in vivo; in short: as §2
Mus musculus [37] = assay: Biodistribution in mice liver, after 12 hr of intravenous administration of 1-2 ug of compound (entrapped in bovine brain sphingomyelin/ cholesterol multilamellar vehicles); format: ADME, organism-based; conditions: in vivo; in short: as §2
Mus musculus [38] = assay: Biodistribution in mice spleen, after 24 hr of intravenous administration of 1-2 ug of compound (entrapped in bovine brain sphingomyelin/ cholesterol multilamellar vehicles); format: ADME, organism-based; conditions: in vivo; in short: as §2

NCCNC(=O)CN(CCN(CCN(CC(=O)O)CC(=O)O)CC(=O)O)CC(=O)O
ID (Mus musculus [1]): 3.2% and 3.1%
ID (Mus musculus [2]): 1%
ID (Mus musculus [3]): 0%
ID (Mus musculus [4]): 0.5%
ID (Mus musculus [5]): 0.4%
ID (Mus musculus [6]): 2.7%
dose excreted at 24 h [7]: 0%
ID (Mus musculus [8]): 0%
ID (Mus musculus [9]): 1.9% and 1.7%
ID (Mus musculus [10]): 0.2%
ID (Mus musculus [11]): 0.8% and 3%
ID (Mus musculus [12]): 0.8% and 1.3%
ID (Mus musculus [13]): 0.3%
ID (Mus musculus [14]): 0.2% and 0.1%
ID (Mus musculus [15]): 0.8%
ID (Mus musculus [16]): 0.4% and 2.1%
ID (Mus musculus [17]): 1.6%
ID (Mus musculus [18]): 0.4%
ID (Mus musculus [19]): 0.2%
dose excreted at 1 h [20]: 0%
ID (Mus musculus [21]): 0.3%
ID (Mus musculus [22]): 1% and 0.7%
ID (Mus musculus [23]): 3.8% and 3.7%
ID (Mus musculus [24]): 0.2% and 0.3%
ID (Mus musculus [25]): 0.1%
ID (Mus musculus [26]): 0.4%
ID (Mus musculus [27]): 2.2% and 5.8%
ID (Mus musculus [28]): 0%
ID (Mus musculus [29]): 1.1%
ID (Mus musculus [30]): 0.2%
ID (Mus musculus [31]): 0.1%
ID (Mus musculus [32]): 0.4%
ID (Mus musculus [33]): 0.3%
ID (Mus musculus [34]): 0%
ID (Mus musculus [35]): 2.1% and 2.3%
ID (Mus musculus [36]): 0%
ID (Mus musculus [37]): 73.6%
ID (Mus musculus [38]): 1.9%
